Results taken from ChEMBL document CHEMBL2407076, “cis-Restricted 3-aminopyrazole analogues of combretastatins: synthesis from plant polyalkoxybenzenes and biological evaluation in the cytotoxicity and phenotypic sea urchin embryo assays” (2013).
Active and inactive are the calls of the source.

Columns and labels:
[1] = test system: Paracentrotus lividus; test: Microtubule destabilizing activity in sea urchin embryo assessed as embryo spinning compound treated just after hatching at 8 to 10 hrs post fertilization and measured after 15 mins to 20 hrs of treatment
[2] = test system: Paracentrotus lividus; test: Antiproliferative activity against sea urchin embryo assessed as cleavage arrest compound treated at 45 to 55 mins prior to first mitotic cycle completion and measured at 2.5 to 5.5 hrs post fertilization; format: functional
Procedure, shortened: (§1)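 Fertilized eggs were treated 8−20 min after fertilization. The embryos were held at room temperature in filtered seawater as a monolayer of up to 2000 embryos/mL. Compounds were given as 2-fold decreasing concentrations from a 10 mM DMSO stock diluted 10-fold in 95% EtOH, with DMSO ≤0.05% and EtOH ≤1%. Embryos were scored by light microscopy. The value is the effective threshold concentration, measured in duplicate.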

[3] = test system: Paracentrotus lividus; test: Antiproliferative activity against sea urchin embryo assessed as cleavage alteration compound treated at 45 to 55 mins prior to first mitotic cycle completion and measured at 2.5 to 5.5 hrs post fertilization; format: functional
Procedure, shortened: as §1

[4] = Growth inhibition of human NCI60 cells at 10 uM after 48 hrs by SRB assay; format: functional; settings: NCI60, 48 h, read-out: GI
Procedure, shortened: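 Tested in the NCI60 single-dose screen at 10 μM. The value is the mean percent inhibition of cell growth across the panel.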

[5] = test system: OVCAR-3; test: Growth inhibition of human OVCAR3 cells after 48 hrs by SRB assay; format: functional; settings: OVCAR-3, 48 h
Procedure, shortened: (§2)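 Tested in the NCI60 anticancer drug screen. GI50 is the concentration giving 50% cell growth inhibition. For the panel-wide line, the value is the mean GI50 across the panel.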

[6] = test system: OVCAR-8; test: Growth inhibition of human OVCAR8 cells after 48 hrs by SRB assay; format: functional, cell-based
Procedure, shortened: as §2

[7] = Growth inhibition of human NCI60 cells after 48 hrs by SRB assay; format: functional; settings: NCI60, 48 h
Procedure, shortened: as §2

[8] = test system: SR; test: Growth inhibition of human SR cells after 48 hrs by SRB assay; format: functional
Procedure, shortened: as §2

[9] = test system: SW-620; test: Growth inhibition of human SW620 cells after 48 hrs by SRB assay; format: functional; settings: SW-620, 48 h
Procedure, shortened: as §2

[10] = test system: KM12; test: Growth inhibition of human KM12 cells after 48 hrs by SRB assay; format: functional; settings: KM12, 48 h
Procedure, shortened: as §2

[11] = test system: HL-60(TB); test: Growth inhibition of human HL-60(TB) cells after 48 hrs by SRB assay; format: functional; settings: HL-60, 48 h
Procedure, shortened: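 Tested in the NCI60 anticancer drug screen. HL-60(TB) is one of the leukemia lines in the panel. Value reported as GI50, the concentration needed for 50% inhibition of cell growth.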

[12] = test system: NCI/ADR-RES; test: Growth inhibition of human NCI/ADR-RES cells after 48 hrs by SRB assay; format: functional, cell-based
Procedure, shortened: as §2

[13] = test system: K562; test: Growth inhibition of human K562 cells after 48 hrs by SRB assay; format: functional; settings: K562, 48 h
Procedure, shortened: as §2

[14] = test system: MDA-MB-435; test: Growth inhibition of human MDA-MB-435 cells after 48 hrs by SRB assay; format: functional; settings: MDA-MB-435, 48 h
Procedure, shortened: as §2

[15] = test system: NCI-H522; test: Growth inhibition of human NCI-H522 cells after 48 hrs by SRB assay; format: functional; settings: NCI-H522, 48 h
Procedure, shortened: as §2

SMILES	EC [1] [µM]	EC [2] [µM]	EC [3] [µM]	inhibition of growth at 10 µM [4] [%]	GI50 [5] [nM]	growth inhibition (GI) [6]	GI50 [7] [nM]	GI50 [8] [nM]	GI50 [9] [nM]	GI50 [10] [nM]	GI50 [11] [nM]	growth inhibition (GI) [12]	GI50 [13] [nM]	GI50 [14] [nM]	GI50 [15] [nM]
COc1ccc(-c2[nH]nc(N)c2-c2cc(OC)c3c(c2OC)OCO3)cc1	>4	>4	>4	–	–	–	–	–	–	–	–	–	–	–	–
COc1ccc(-c2c(N)n[nH]c2-c2cc(OC)c3c(c2)OCO3)cc1	>5	>4	1	18.1	–	–	–	–	–	–	–	–	–	–	–
COc1ccc(-c2c(N)n[nH]c2-c2cc(OC)c3c(c2)OCCO3)cc1	>5	>4	1	32	–	–	–	–	–	–	–	–	–	–	–
COc1ccc(-c2c(N)n[nH]c2-c2cc(OC)c(OC)c(OC)c2)cc1	>10	1	0.1	75.8	< 100	Active	302	< 100	< 100	< 100	< 100	Active	< 100	–	–
COc1ccc(-c2[nH]nc(N)c2-c2cc(OC)c3c(c2)OCO3)cc1	>10	>4	0.2	46	–	Active	4370	–	–	–	–	Active	–	–	–
COc1ccc(-c2c(N)n[nH]c2-c2cc3c(c(OC)c2OC)OCO3)cc1	>4	>4	>4	3.38	–	–	–	–	–	–	–	–	–	–	–
COc1ccc(-c2[nH]nc(N)c2-c2cc(OC)c(OC)c(OC)c2)cc1	1	0.05	0.01	89.2	–	Active	46	–	–	–	–	Active	–	< 10	< 10
COc1ccc(-c2c(N)n[nH]c2-c2cc(OC)c3c(c2OC)OCO3)cc1	>4	>4	4	–	–	–	–	–	–	–	–	–	–	–	–
COc1ccc(-c2[nH]nc(N)c2-c2cc3c(c(OC)c2OC)OCO3)cc1	>4	>4	>4	–	–	–	–	–	–	–	–	–	–	–	–
